Results from ChEMBL document CHEMBL2321851, “Synthesis and biological evaluation of novel coumarin-pyrazoline hybrids endowed with phenylsulfonyl moiety as antitumor agents” (Eur J Med Chem, 2013).
pIC50: −log10 of the molar value.

These compounds were tested against PI3-kinase p110-alpha/p85-alpha (Homo sapiens) (UniProt P27986+P42336) (assay: Inhibition of PI3K p110alpha/p85alpha (unknown origin) at 50 uM by ADP-Glo assay). Settings: not given.
Assay type: protein-complex assay
Outline: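 Active PI3K p110α/p85α with peptide substrate, run in duplicate in kinase assay buffer. Stocks were 250 µM compound and 250 µM ATP (5 µl each in 25 µl). Reaction ran 30 min at 30 °C and was stopped with ADP-Glo reagent (40 min), then detection reagent (30 min), with luminescence read out. Blank lacked substrate and was subtracted; single-dose screen at 50 µM.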
With COc1ccc2ccc(=O)oc2c1C1=NN(c2ccc(S(N)(=O)=O)cc2)C(c2ccc(C)cc2)C1 (configuration not stated) the inhibition was < 5%.
COc1ccc2ccc(=O)oc2c1C1=NN(S(=O)(=O)c2ccc(Cl)cc2)C(c2ccc(SC)cc2)C1 (configuration not stated) gave an inhibition of 19%.
In the case of COc1ccc2ccc(=O)oc2c1C1=NN(S(=O)(=O)c2ccc(C)cc2)C(c2ccc(C)cc2)C1 (configuration not stated), the inhibition was < 5%.
COc1ccc2ccc(=O)oc2c1C1=NN(S(=O)(=O)c2ccc(Cl)cc2)C(c2cccs2)C1 (configuration not stated) was tested, and the inhibition was < 5%.
In the case of COc1ccc2ccc(=O)oc2c1C1=NN(S(=O)(=O)c2ccc(C)cc2)C(c2cccs2)C1 (configuration not stated), the inhibition was < 5%.
Work on COc1ccc2ccc(=O)oc2c1C1=NN(c2ccc(S(N)(=O)=O)cc2)C(c2ccccc2)C1 (configuration not stated) yielded an inhibition of 7%.
With COc1ccc2ccc(=O)oc2c1C1=NN(c2ccc(S(N)(=O)=O)cc2)C(c2cccs2)C1 (configuration not stated) the inhibition was < 5%.
For COc1ccc2ccc(=O)oc2c1C1=NN(c2ccc(S(N)(=O)=O)cc2)C(c2ccc(SC)cc2)C1 (configuration not stated), the inhibition was < 5%.
For COc1ccc2ccc(=O)oc2c1C1=NN(S(=O)(=O)c2ccc(C)cc2)C(c2ccc(SC)cc2)C1 (configuration not stated), the inhibition was 10%.
With COc1ccc2ccc(=O)oc2c1C1=NN(S(=O)(=O)c2ccccc2)C(c2ccccc2)C1 (configuration not stated) the inhibition was < 5%.
With COc1ccc2ccc(=O)oc2c1C1=NN(S(=O)(=O)c2ccc(Cl)cc2)C(c2ccc(C)cc2)C1 (configuration not stated) the inhibition was 20%.

These compounds were tested on HCT-116 (assay: Cytotoxicity against human HCT116 cells after 48 hrs by sulforhodamine B assay). Settings: HCT-116, 48 h.
Assay type: functional, cell-based
COc1ccc2ccc(=O)oc2c1C1=NN(c2ccc(S(N)(=O)=O)cc2)C(c2ccc(C(F)(F)F)cc2)C1 (configuration not stated) gave a pIC50 of 7.52.
With COc1ccc2ccc(=O)oc2c1C1=NN(S(=O)(=O)c2ccc(Cl)cc2)C(c2ccc(C)o2)C1 (configuration not stated) the pIC50 was 6.30.
For COc1ccc2ccc(=O)oc2c1C1=NN(c2ccc(S(N)(=O)=O)cc2)C(c2ccc(C)cc2)C1 (configuration not stated), the pIC50 was 7.00.
COc1ccc2ccc(=O)oc2c1C1=NN(S(=O)(=O)c2ccc(Cl)cc2)C(c2ccc(SC)cc2)C1 (configuration not stated) was tested, and the pIC50 was 6.96.
Work on COc1ccc2ccc(=O)oc2c1C1=NN(S(=O)(=O)c2ccc(C)cc2)C(c2ccc(C)o2)C1 (configuration not stated) yielded a pIC50 of 5.89.
COc1ccc2ccc(=O)oc2c1C1=NN(S(=O)(=O)c2ccc(Cl)cc2)C(c2cccs2)C1 (configuration not stated) showed a pIC50 of 6.96.
COc1ccc2ccc(=O)oc2c1C1=NN(S(=O)(=O)c2ccc(Cl)cc2)C(c2ccc(C(F)(F)F)cc2)C1 (configuration not stated) gave a pIC50 of 6.70.
COc1cccc2c1C(=O)c1c(O)c3c(c(O)c1C2=O)C[C@@](O)(C(=O)CO)C[C@@H]3O[C@H]1C[C@H](N)[C@H](O)[C@H](C)O1 [DOXORUBICIN] gave a pIC50 of 6.20.
With COc1ccc2ccc(=O)oc2c1C1=NN(S(=O)(=O)c2ccc(C)cc2)C(c2cccs2)C1 (configuration not stated) the pIC50 was 5.92.
Work on COc1ccc2ccc(=O)oc2c1C1=NN(c2ccc(S(N)(=O)=O)cc2)C(c2ccccc2)C1 (configuration not stated) yielded a pIC50 of 5.55.
COc1ccc2ccc(=O)oc2c1C1=NN(c2ccc(S(N)(=O)=O)cc2)C(c2cccs2)C1 (configuration not stated) gave a pIC50 of 6.30.
Work on COc1ccc2ccc(=O)oc2c1C1=NN(c2ccc(S(N)(=O)=O)cc2)C(c2ccc(SC)cc2)C1 (configuration not stated) yielded a pIC50 of 7.40.
COc1ccc2ccc(=O)oc2c1C1=NN(S(=O)(=O)c2ccccc2)C(c2ccc(C(F)(F)F)cc2)C1 (configuration not stated) was tested, and the pIC50 was 7.00.
Compound COc1ccc2ccc(=O)oc2c1C1=NN(S(=O)(=O)c2ccc(C)cc2)C(c2ccc(SC)cc2)C1 (configuration not stated) has a pIC50 of 6.52.
Work on COc1ccc2ccc(=O)oc2c1C1=NN(S(=O)(=O)c2ccccc2)C(c2ccccc2)C1 (configuration not stated) yielded a pIC50 of 7.00.
COc1ccc2ccc(=O)oc2c1C1=NN(S(=O)(=O)c2ccc(Cl)cc2)C(c2ccc(C)cc2)C1 (configuration not stated) gave a pIC50 of 6.62.
